Measured values reported in ChEMBL document CHEMBL3124909, “Heat shock protein 70 inhibitors. 2. 2,5'-thiodipyrimidines, 5-(phenylthio)pyrimidines, 2-(pyridin-3-ylthio)pyrimidines, and 3-(phenylthio)pyridines as reversible binders to an allosteric site on heat shock protein 70” (J Med Chem, 2014).

Tested on: SK-BR-3
Test: Inhibition of HSP70 in human SKBR3 cells assessed as HER2 degradation by Western blotting analysis
Type: cell-based
Conditions: not given
In short: (§1)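 Cells (SKBr3, MDA-MB-468, MiaPaCa-2 in DME/F12; MOLM-13 in RPMI; 10% FBS) grown to 60–70% confluence, then given inhibitor or DMSO. Lysis in 50 mM Tris pH 7.4, 150 mM NaCl, 1% NP-40. Protein measured by BCA, and client proteins or cleaved PARP detected by immunoblotting with peroxidase-conjugated secondary antibody.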

Row | Structure (SMILES) | INH [µM]
1 | COc1nc(N2CCN(C)CC2)ncc1Sc1cccc(NC(=O)CN)c1 | 18
2 | C=CC(=O)Nc1ccnc(Sc2c(C)nc(N3CCN(C)CC3)nc2C)n1 | 4
3 | CCC(=O)Nc1cccc(Sc2c(OC)nc(N3CCN(C)CC3)nc2OC)c1 | 75
4 | Cc1nc(N2CCN(C)CC2)nc(C)c1Sc1nccc(NC(=O)c2ccco2)n1 | 25
5 | C=CC(=O)Nc1cc(N)nc(Sc2c(OCC)nc(N3CCN(C)CC3)nc2OCC)n1 | 1
6 | CCOc1nc(N2CCN(C)CC2)nc(OCC)c1Sc1nc(N)cc(NC(=O)CC)n1 | 50

Tested on: not listed separately
Test: Cytotoxicity against human SKBR3 cells after 72 hrs by alamar blue assay
Type: functional, SK-BR-3
Conditions: not given
In short: (§2)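 Alamar Blue (resazurin) viability assay: attached cells (SKBr3) plated at 8000/well, suspension cells (Kasumi-1) at 20000/well, left 24 h at 37 °C, then drug added in triplicate for 72 h. Alamar Blue 50 μM added, fluorescence read 6 h later (ex 530, em 580 nm). Growth inhibition versus control corrected for time-zero population; IC50 = concentration giving 50% growth inhibition.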

Row | Structure (SMILES) | GI [µM]
7 | COc1nc(N2CCN(C)CC2)ncc1Sc1cccc(NC(=O)CN)c1 | 15
8 | C=CC(=O)Nc1ccnc(Sc2c(C)nc(N3CCN(C)CC3)nc2C)n1 | 1.8
9 | CCC(=O)Nc1cccc(Sc2c(OC)nc(N3CCN(C)CC3)nc2OC)c1 | 55
10 | Cc1nc(N2CCN(C)CC2)nc(C)c1Sc1nccc(NC(=O)c2ccco2)n1 | 30
11 | C=CC(=O)Nc1cc(N)nc(Sc2c(OCC)nc(N3CCN(C)CC3)nc2OCC)n1 | 1.1
12 | CCOc1nc(N2CCN(C)CC2)nc(OCC)c1Sc1nc(N)cc(NC(=O)CC)n1 | 55

Tested on: SK-BR-3
Test: Induction of apoptosis in human SKBR3 cells assessed as c-PARP cleavage by Western blotting analysis
Type: functional
Conditions: not given
In short: as §1

Row | Structure (SMILES) | INH [µM]
13 | COc1nc(N2CCN(C)CC2)ncc1Sc1cccc(NC(=O)CN)c1 | 19
14 | C=CC(=O)Nc1ccnc(Sc2c(C)nc(N3CCN(C)CC3)nc2C)n1 | 5
15 | CCC(=O)Nc1cccc(Sc2c(OC)nc(N3CCN(C)CC3)nc2OC)c1 | 75
16 | Cc1nc(N2CCN(C)CC2)nc(C)c1Sc1nccc(NC(=O)c2ccco2)n1 | 30
17 | C=CC(=O)Nc1cc(N)nc(Sc2c(OCC)nc(N3CCN(C)CC3)nc2OCC)n1 | 1.5
18 | CCOc1nc(N2CCN(C)CC2)nc(OCC)c1Sc1nc(N)cc(NC(=O)CC)n1 | 80

Molecular target: Heat shock protein HSP 90-beta (Homo sapiens) (UniProt P08238)
Test: Displacement of GM-Cy3B from HSP90 in human SKBR3 cells after 24 hrs by fluorescence polarization assay
Conditions: SK-BR-3

Chain of Heat shock protein HSP 90-beta (Homo sapiens) (P08238 whole entry): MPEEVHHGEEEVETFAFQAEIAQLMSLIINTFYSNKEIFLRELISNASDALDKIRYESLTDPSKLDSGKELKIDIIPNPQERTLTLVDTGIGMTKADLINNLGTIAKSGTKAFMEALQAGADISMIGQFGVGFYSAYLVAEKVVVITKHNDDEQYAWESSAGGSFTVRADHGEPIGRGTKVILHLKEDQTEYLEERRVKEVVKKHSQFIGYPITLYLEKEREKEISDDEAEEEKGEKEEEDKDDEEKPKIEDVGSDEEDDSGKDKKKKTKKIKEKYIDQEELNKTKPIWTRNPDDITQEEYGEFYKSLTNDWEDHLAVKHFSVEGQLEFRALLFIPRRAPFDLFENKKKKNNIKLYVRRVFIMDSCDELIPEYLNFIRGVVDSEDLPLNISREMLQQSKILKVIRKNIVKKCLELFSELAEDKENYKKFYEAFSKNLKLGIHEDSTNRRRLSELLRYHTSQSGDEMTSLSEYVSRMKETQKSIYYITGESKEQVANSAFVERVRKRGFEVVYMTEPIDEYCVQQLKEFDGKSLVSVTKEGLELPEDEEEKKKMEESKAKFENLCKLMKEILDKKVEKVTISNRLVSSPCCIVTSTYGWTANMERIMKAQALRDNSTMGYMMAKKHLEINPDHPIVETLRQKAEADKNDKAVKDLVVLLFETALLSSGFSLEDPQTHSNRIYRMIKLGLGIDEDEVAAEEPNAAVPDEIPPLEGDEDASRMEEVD

Row | INH [µM] | Structure (SMILES)
19 | > 500 | COc1nc(N2CCN(C)CC2)ncc1Sc1cccc(NC(=O)CN)c1
20 | > 500 | CCC(=O)Nc1cccc(Sc2c(OC)nc(N3CCN(C)CC3)nc2OC)c1
21 | > 250 | Cc1nc(N2CCN(C)CC2)nc(C)c1Sc1nccc(NC(=O)c2ccco2)n1

Second part, the compound before the results:

Row | Structure (SMILES) | INH [µM]
22 | C=CC(=O)Nc1ccnc(Sc2c(C)nc(N3CCN(C)CC3)nc2C)n1 | > 500
23 | C=CC(=O)Nc1cc(N)nc(Sc2c(OCC)nc(N3CCN(C)CC3)nc2OCC)n1 | > 500
24 | CCOc1nc(N2CCN(C)CC2)nc(OCC)c1Sc1nc(N)cc(NC(=O)CC)n1 | > 250

Tested on: MOLM-13
Test: Induction of apoptosis in human MOLM13 cells assessed as caspase 3/7 activation after 16 hrs by fluorescence assay
Type: functional, cell-based
Conditions: Homo sapiens, MOLM-13, 16 h; read-out: IC50
In short: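 MOLM-13 cells at 30000/well in RPMI, held up to 24 h (37 °C, 5% CO2), then exposed 16 h to compound or DMSO. Buffer with 10 mM HEPES pH 7.5, 2 mM EDTA, 0.1% CHAPS and 25 μM Z-DEVD-R110 substrate added; fluorescence read once signal stabilized. Percent apoptotic increase calculated relative to control cells.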

Row | IC50 [µM] | Structure (SMILES)
25 | 32 | COc1nc(N2CCN(C)CC2)ccc1Sc1cccc(NC(=O)C2CC2)c1
26 | > 250 | CN1CCN(c2ccc(Sc3cccc(NC(=O)CN)c3)c(O)n2)CC1
27 | 13 | COc1nc(N2CCN(C)CC2)ncc1Sc1cccc(NC(=O)CN)c1
28 | 65 | CCC(=O)Nc1cccc(Sc2c(OC)nc(N3CCN(C)CC3)nc2OC)c1
29 | 32 | Cc1nc(N2CCN(C)CC2)nc(C)c1Sc1nccc(NC(=O)c2ccco2)n1

Continued, compound first:

Row | Structure (SMILES) | IC50 [µM]
30 | CCC(=O)Nc1ccnc(Sc2c(C)nc(N3CCN(C)CC3)nc2C)n1 | 98
31 | CCOc1nc(N2CCN(C)CC2)nc(OCC)c1Sc1nc(N)cc(NC(=O)CC)n1 | 37

Tested on: SK-BR-3
Test: Inhibition of HSP70 in human SKBR3 cells assessed as Raf-1 degradation by Western blotting analysis
Type: cell-based
Conditions: not given
In short: as §1

Row | Structure (SMILES) | INH [µM]
32 | COc1nc(N2CCN(C)CC2)ncc1Sc1cccc(NC(=O)CN)c1 | 15
33 | C=CC(=O)Nc1ccnc(Sc2c(C)nc(N3CCN(C)CC3)nc2C)n1 | 5
34 | CCC(=O)Nc1cccc(Sc2c(OC)nc(N3CCN(C)CC3)nc2OC)c1 | 80
35 | Cc1nc(N2CCN(C)CC2)nc(C)c1Sc1nccc(NC(=O)c2ccco2)n1 | 25
36 | C=CC(=O)Nc1cc(N)nc(Sc2c(OCC)nc(N3CCN(C)CC3)nc2OCC)n1 | 2.5
37 | CCOc1nc(N2CCN(C)CC2)nc(OCC)c1Sc1nc(N)cc(NC(=O)CC)n1 | 70

Tested on: Kasumi 1
Test: Cytotoxicity against human Kasumi-1 cells after 72 hrs by alamar blue assay
Type: functional, cell-based
Conditions: Homo sapiens, Kasumi 1, 72 h; read-out: IC50
In short: as §2

Row | Structure (SMILES) | IC50 [µM]
38 | COc1nc(N2CCN(C)CC2)ccc1Sc1cccc(NC(=O)C2CC2)c1 | 36.4
39 | COc1nc(N2CCN(C)CC2)ncc1Sc1cccc(NC(=O)CN)c1 | 25.2
40 | Cc1nc(N2CCN(C)CC2)nc(C)c1Sc1nccc(NC(=O)c2ccco2)n1 | 30.3
41 | CCOc1nc(N2CCN(C)CC2)nc(OCC)c1Sc1nc(N)cc(NC(=O)CC)n1 | 51.4
